Test results from ChEMBL document CHEMBL2086271, “Bicyclic Cyclohexenones as Inhibitors of NF-κB Signaling” (ACS Med Chem Lett, 2012).
Blank lines part the entries; values can stand above or below the compound they belong to. Active and inactive are the calls of the source. The rule behind the calls is not given here.

What was measured:
[1] = Solubility of the compound in DMEM media; assay type: physicochemical
A549 [2] = test: Inhibition of TNFalpha-induced NFkappaB in human A549 cells assessed as residual enzyme activity at 100 uM incubated for 30 mins prior to TNFalpha-induction measured after 7 hrs by luciferase reporter gene assay relative to control; assay type: cell-based
Method in brief: (§1)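 A549 human lung cells stably carry a luciferase reporter driven by six tandem consensus NF-κB sites. Signaling was induced with TNF-α, and compound was added at 100, 50 or 10 μM. Luciferase activity is expressed relative to the induced, DMSO-treated control, set at 100%. Mean ± SD reported.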

A549 [3] = test: Inhibition of TNFalpha-induced NFkappaB in human A549 cells assessed as residual enzyme activity at 50 uM incubated for 30 mins prior to TNFalpha-induction measured after 7 hrs by luciferase reporter gene assay relative to control; assay type: cell-based; method in brief: as §1
A549 [4] = test: Inhibition of TNFalpha-induced NFkappaB in human A549 cells assessed as residual enzyme activity at 10 uM incubated for 30 mins prior to TNFalpha-induction measured after 7 hrs by luciferase reporter gene assay relative to control; assay type: cell-based; method in brief: as §1
A549 [5] = test: Cytotoxicity against human TNFalpha-induced A549 cells assessed as decrease in cell viability at 50 uM incubated for 30 mins prior to TNFalpha-induction measured after 7 hrs by alamar blue staining relative to control; assay type: cell-based; conditions: a549, 7 h
CCRF-CEM [6] = test: Cytotoxicity against human CCRF-CEM cells after 48 hrs by alamar blue assay; assay type: functional, cell-based
Method in brief: (§2)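 Viability read by Alamar Blue staining after 48 h exposure to a range of concentrations. Vero (African green monkey kidney epithelial), RWPE-1, DU-145 and CCRF-CEM human cells were used. IC50 is reported as mean ± SD.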

DU-145 [7] = test: Cytotoxicity against human DU145 cells after 48 hrs by alamar blue assay; assay type: functional, cell-based; method in brief: as §2
DU-145 [8] = test: Ratio of cryptocaryone IC50 to compound IC50 for human DU145 cells; assay type: functional
Vero = test: Cytotoxicity against african green monkey Vero cells after 48 hrs by alamar blue assay; assay type: cell-based; conditions: Chlorocebus sabaeus; method in brief: as §2
[9] = Cytotoxicity against human RWPE1 cells after 48 hrs by alamar blue assay; assay type: cell-based; conditions: RWPE-1, 48 h; method in brief: as §2
[10] = Selectivity index, ratio of IC50 for human RWPE1 cells to IC50 for human DU145 cells; assay type: functional
DU-145 [11] = test: Inhibition of IkappaB in human DU145 cells assessed as inhibition of TNFalpha-induced NFkappaB p65 nuclear translocation at 100 uM incubated for 14 hrs prior to TNFalpha-induction measured after 2 hrs by Western blot analysis; assay type: cell-based
CCRF-CEM [12] = test: Inhibition of IkappaB in human CCRF-CEM cells assessed as inhibition of PMA-induced NFkappaB p65 nuclear translocation at 100 uM incubated for 12 hrs prior to TNFalpha-induction measured after 4 hrs by Western blot analysis; assay type: cell-based
DU-145 [13] = test: Partial inhibition of IkappaB in human DU145 cells assessed as inhibition of TNFalpha-induced NFkappaB p65 nuclear translocation at 25 uM incubated for 14 hrs prior to TNFalpha-induction measured after 2 hrs by Western blot analysis; assay type: cell-based
CCRF-CEM [14] = test: Partial inhibition of IkappaB in human CCRF-CEM cells assessed as inhibition of PMA-induced NFkappaB p65 nuclear translocation at 25 uM incubated for 12 hrs prior to TNFalpha-induction measured after 4 hrs by Western blot analysis; assay type: cell-based
DU-145 [15] = test: Inhibition of NFkappaB in human DU145 cells assessed as inhibition of TNFalpha-induced IL8 mRNA production at 33 uM by RT-PCR analysis; assay type: cell-based
Method in brief: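 DU-145 cells were dosed with compound (100 or 33 μM) or DMSO vehicle, then induced with TNF-α. IL-8 mRNA was analysed by semiquantitative RT-PCR, with GAPDH as reference. Noninduced and induced cells served as controls.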

DU-145 [16] = test: Inhibition of NFkappaB in human DU145 cells assessed as inhibition of TNFalpha-induced IL8 protein production at 33 uM by ELISA; assay type: cell-based
Method in brief: (§3)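 DU-145 cells were dosed with compound (100 or 33 μM) or DMSO vehicle, then NF-κB was induced with TNF-α. Secreted IL-8 in the culture medium was quantified by ELISA, with noninduced and induced controls. Mean ± SEM reported.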

DU-145 [17] = test: Inhibition of NFkappaB in human DU145 cells assessed as TNFalpha-induced IL8 protein level at 100 uM by ELISA; assay type: cell-based; method in brief: as §3

- solubility [1]: Insoluble
SMILES: CO[C@@]12C=C(Br)C(=O)C[C@@H]1/C(=C(/OC(C)=O)c1ccccc1)CC2 (racemic)

SMILES: CC(=O)O/C(=C1\CO[C@]2(C)C=CC(=O)C[C@H]12)c1ccccc1 (racemic)
- Activity (A549 [2]): 33.9%
- Activity (A549 [3]): 61.6%
- Activity (A549 [4]): 90.9%
- Activity (A549 [5]): 10%
- IC50 (CCRF-CEM [6]; Homo sapiens, CCRF-CEM, 48 h): 26.4 µM
- IC50 (DU-145 [7]; Homo sapiens, DU-145, 48 h): 33.7 µM
- Ratio IC50 (DU-145 [8]): 15
- IC50 (Vero): > 500 µM
- IC50 [9]: 14.8 µM
- Ratio IC50 [10]: 0.44
- inhibition (DU-145 [11]): Active
- inhibition (CCRF-CEM [12]): Active
- inhibition (DU-145 [13]): Active
- inhibition (CCRF-CEM [14]): Active
- inhibition (DU-145 [15]): Active
- Activity (DU-145 [16]): 3480 pg/mL

SMILES: CC(=O)O/C(=C1\CO[C@]2(C)CCC(=O)C[C@H]12)c1ccccc1 (racemic)
- Activity (A549 [2]): 76.1%
- Activity (A549 [3]): 94.4%
- Activity (A549 [4]): 109%
- IC50 (CCRF-CEM [6]; Homo sapiens, CCRF-CEM, 48 h): > 500 µM
- IC50 (DU-145 [7]; Homo sapiens, DU-145, 48 h): > 500 µM
- IC50 (Vero): > 500 µM
- IC50 [9]: > 500 µM
- Activity (DU-145 [17]): 4900 pg/mL

SMILES: CC(=O)O/C(C)=C1\CO[C@]2(C)C=C(Br)C(=O)C[C@H]12 (racemic)
- inhibition (A549 [2]): inactive
- inhibition (A549 [3]): inactive
- inhibition (A549 [4]): inactive

SMILES: CC(=O)O/C(C)=C1\CO[C@]2(C)C=C(Br)[C@H](O)C[C@H]12 (racemic)
- inhibition (A549 [2]): inactive
- inhibition (A549 [3]): inactive
- inhibition (A549 [4]): inactive

SMILES: CC(=O)O/C(C)=C1\CO[C@]2(C)C=C(C)C(=O)C[C@H]12 (racemic)
- inhibition (A549 [2]): inactive
- inhibition (A549 [3]): inactive
- inhibition (A549 [4]): inactive

SMILES: CC(=O)O/C(C)=C1\CO[C@]2(C)C=CC(=O)C[C@]12C (racemic)
- inhibition (A549 [2]): inactive
- inhibition (A549 [3]): inactive
- inhibition (A549 [4]): inactive

SMILES: CC(=O)[C@H]1CO[C@]2(C)C=C(c3ccccc3)[C@H](O)C[C@H]12 (racemic)
- inhibition (A549 [2]): inactive
- inhibition (A549 [3]): inactive
- inhibition (A549 [4]): inactive

SMILES: CC(=O)O/C(C)=C1\CO[C@]2(c3ccccc3)C=CC(=O)C[C@H]12 (racemic; form 1) [listing 1 of 2 here]
- Activity (A549 [5]): 5%
- IC50 (CCRF-CEM [6]; ccrf-cem): 26.4 µM
- IC50 (DU-145 [7]; Homo sapiens, DU-145, 48 h): 35.9 µM
- Ratio IC50 (DU-145 [8]): 15
- IC50 (Vero): > 500 µM
- IC50 [9]: 98.8 µM
- Ratio IC50 [10]: 2.75

SMILES: CC(=O)O/C(C)=C1\CO[C@]2(c3ccccc3)C=CC(=O)C[C@H]12 (racemic; form 1) [listing 2 of 2 here]
- Activity (A549 [2]): 17.3%
- Activity (A549 [3]): 36.2%
- Activity (A549 [4]): 93.7%
- inhibition (DU-145 [11]): Active
- inhibition (CCRF-CEM [12]): Active
- inhibition (DU-145 [13]): Active
- inhibition (CCRF-CEM [14]): Active
- inhibition (DU-145 [15]): Active
- Activity (DU-145 [16]): 2970 pg/mL

SMILES: CC(=O)O/C(C)=C1\CO[C@]2(c3ccccc3)C=CC(=O)C[C@H]12 (racemic; form 2) [listing 1 of 2 here]
- IC50 (CCRF-CEM [6]; Homo sapiens, CCRF-CEM, 48 h): 19 µM
- IC50 (DU-145 [7]; du-145): 46 µM

SMILES: CC(=O)O/C(C)=C1\CO[C@]2(c3ccccc3)C=CC(=O)C[C@H]12 (racemic; form 2) [listing 2 of 2 here]
- Activity (A549 [3]): 18%

SMILES: O=C1C[C@@H]2/C(=C(O)\C=C\c3ccccc3)C(=O)C=C[C@@H]2O1 [CRYPTOCARYONE]
- IC50 (DU-145 [7]; Homo sapiens, DU-145, 48 h): 2.3 µM
